Measured values reported in ChEMBL document CHEMBL1145425, “Antitumor agents 259. Design, syntheses, and structure-activity relationship study of desmosdumotin C analogs” (2007).
Values after ≈ are worked out from the molar mass of the structure shown.

Test system: A549
Assay: Cytotoxicity against human A549 cells
Format: functional
Settings: read-out: ED50 (the source's name)
Summary of the method: (§1)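 Sulforhodamine B growth assay. Lines kept in RPMI-1640 with 25 mM HEPES, 0.25% sodium bicarbonate, 10% FBS and kanamycin. Trypsinized cells seeded at 1500–7500 per well, with compound added from DMSO-diluted stock. After 3 days, attached cells fixed with cold 50% TCA, stained with 0.4% SRB, dye solubilized, absorbance read at 562 nm. ED50 is 50% growth reduction, averaged over at least three independent determinations.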

Structure (SMILES)	EC50 [µg/mL]
COC1=C(C)C(=O)/C(=C(O)/C=C/c2nccs2)C(=O)C1(C)C	3.5 (≈ 11 µM)
COC1=C(C)C(=O)/C(=C(O)/C=C/c2cccc(OC)c2)C(=O)C1(C)C	2.8 (≈ 8.18 µM)
COC1=C(C)C(=O)/C(=C(O)/C=C/c2ccc(O)cc2)C(=O)C1(C)C	3.1 (≈ 9.44 µM)
CCc1ccc(/C=C/C(O)=C2/C(=O)C(C)=C(OC)C(C)(C)C2=O)cc1	6.1 (≈ 17.9 µM)
COC1=C(C)C(=O)/C(=C(O)/C=C/c2cccc3ccccc23)C(=O)C1(C)C	3.6 (≈ 9.93 µM)
CCC1=C(OC)C(C)(C)C(=O)C(C(=O)/C=C/c2ccccc2)=C1O	5.5 (≈ 16.9 µM)
COC1=C(C)C(O)=C(C(=O)/C=C/c2ccccc2)C(=O)C1(C)C [DESMOSDUMOTIN C]	3.5 (≈ 11.2 µM)

Test system: A-431
Assay: Cytotoxicity against human A431 cells
Format: functional
Settings: read-out: ED50 (the source's name)
Summary of the method: as §1

Structure (SMILES)	EC50 [µg/mL]
COC1=C(C)C(=O)/C(=C(O)/C=C/c2nccs2)C(=O)C1(C)C	6 (≈ 18.8 µM)
COC1=C(C)C(=O)/C(=C(O)/C=C/c2cccc(OC)c2)C(=O)C1(C)C	4.5 (≈ 13.1 µM)
COC1=C(C)C(=O)/C(=C(O)/C=C/c2ccc(O)cc2)C(=O)C1(C)C	14.9 (≈ 45.4 µM)
CCc1ccc(/C=C/C(O)=C2/C(=O)C(C)=C(OC)C(C)(C)C2=O)cc1	12 (≈ 35.3 µM)
COC1=C(C)C(=O)/C(=C(O)/C=C/c2cccc3ccccc23)C(=O)C1(C)C	4.1 (≈ 11.3 µM)
CCC1=C(OC)C(C)(C)C(=O)C(C(=O)/C=C/c2ccccc2)=C1O	13.8 (≈ 42.3 µM)
COC1=C(C)C(O)=C(C(=O)/C=C/c2ccccc2)C(=O)C1(C)C [DESMOSDUMOTIN C]	5.1 (≈ 16.3 µM)

Test system: 1A9
Assay: Cytotoxicity against human 1A9 cells
Format: functional
Settings: read-out: ED50 (the source's name)
Summary of the method: as §1

Structure (SMILES)	EC50 [µg/mL]
COC1=C(C)C(=O)/C(=C(O)/C=C/c2nccs2)C(=O)C1(C)C	3.5 (≈ 11 µM)
COC1=C(C)C(=O)/C(=C(O)/C=C/c2cccc(OC)c2)C(=O)C1(C)C	2.9 (≈ 8.47 µM)
COC1=C(C)C(=O)/C(=C(O)/C=C/c2ccc(O)cc2)C(=O)C1(C)C	2.9 (≈ 8.83 µM)
CCc1ccc(/C=C/C(O)=C2/C(=O)C(C)=C(OC)C(C)(C)C2=O)cc1	5.3 (≈ 15.6 µM)
CCC1=C(OC)C(C)(C)C(=O)C(C(=O)/C=C/c2ccccc2)=C1O	3.8 (≈ 11.6 µM)
COC1=C(C)C(O)=C(C(=O)/C=C/c2ccccc2)C(=O)C1(C)C [DESMOSDUMOTIN C]	3.5 (≈ 11.2 µM)

Test system: HCT-8
Assay: Cytotoxicity against human HCT8 cells
Format: functional
Settings: read-out: ED50 (the source's name)
Summary of the method: as §1

Structure (SMILES)	EC50 [µg/mL]
COC1=C(C)C(=O)/C(=C(O)/C=C/c2nccs2)C(=O)C1(C)C	5.1 (≈ 16 µM)
COC1=C(C)C(=O)/C(=C(O)/C=C/c2cccc(OC)c2)C(=O)C1(C)C	2.9 (≈ 8.47 µM)
COC1=C(C)C(=O)/C(=C(O)/C=C/c2ccc(O)cc2)C(=O)C1(C)C	14.8 (≈ 45.1 µM)
CCc1ccc(/C=C/C(O)=C2/C(=O)C(C)=C(OC)C(C)(C)C2=O)cc1	10.5 (≈ 30.8 µM)
COC1=C(C)C(=O)/C(=C(O)/C=C/c2cccc3ccccc23)C(=O)C1(C)C	2.3 (≈ 6.35 µM)
CCC1=C(OC)C(C)(C)C(=O)C(C(=O)/C=C/c2ccccc2)=C1O	9.4 (≈ 28.8 µM)
COC1=C(C)C(O)=C(C(=O)/C=C/c2ccccc2)C(=O)C1(C)C [DESMOSDUMOTIN C]	3.7 (≈ 11.8 µM)

Test system: PC-3
Assay: Cytotoxicity against human PC3 cells
Format: functional
Settings: read-out: ED50 (the source's name)
Summary of the method: as §1

Structure (SMILES)	EC50 [µg/mL]
COC1=C(C)C(=O)/C(=C(O)/C=C/c2nccs2)C(=O)C1(C)C	10.8 (≈ 33.8 µM)
COC1=C(C)C(=O)/C(=C(O)/C=C/c2cccc(OC)c2)C(=O)C1(C)C	14.3 (≈ 41.8 µM)
COC1=C(C)C(=O)/C(=C(O)/C=C/c2ccc(O)cc2)C(=O)C1(C)C	> 20
CCc1ccc(/C=C/C(O)=C2/C(=O)C(C)=C(OC)C(C)(C)C2=O)cc1	15.1 (≈ 44.4 µM)
COC1=C(C)C(=O)/C(=C(O)/C=C/c2cccc3ccccc23)C(=O)C1(C)C	9 (≈ 24.8 µM)
CCC1=C(OC)C(C)(C)C(=O)C(C(=O)/C=C/c2ccccc2)=C1O	18.9 (≈ 57.9 µM)
COC1=C(C)C(O)=C(C(=O)/C=C/c2ccccc2)C(=O)C1(C)C [DESMOSDUMOTIN C]	11.1 (≈ 35.5 µM)

Test system: KB
Assay: Cytotoxicity against human KB cells
Format: functional
Settings: read-out: ED50 (the source's name)
Summary of the method: as §1

Structure (SMILES)	EC50 [µg/mL]
COC1=C(C)C(=O)/C(=C(O)/C=C/c2nccs2)C(=O)C1(C)C	4.3 (≈ 13.5 µM)
COC1=C(C)C(=O)/C(=C(O)/C=C/c2cccc(OC)c2)C(=O)C1(C)C	3.3 (≈ 9.64 µM)
COC1=C(C)C(=O)/C(=C(O)/C=C/c2ccc(O)cc2)C(=O)C1(C)C	3.8 (≈ 11.6 µM)
CCc1ccc(/C=C/C(O)=C2/C(=O)C(C)=C(OC)C(C)(C)C2=O)cc1	6.9 (≈ 20.3 µM)
COC1=C(C)C(=O)/C(=C(O)/C=C/c2cccc3ccccc23)C(=O)C1(C)C	2.8 (≈ 7.73 µM)
CCC1=C(OC)C(C)(C)C(=O)C(C(=O)/C=C/c2ccccc2)=C1O	4.3 (≈ 13.2 µM)
COC1=C(C)C(O)=C(C(=O)/C=C/c2ccccc2)C(=O)C1(C)C [DESMOSDUMOTIN C]	4 (≈ 12.8 µM)

Test system: KB
Assay: Cytotoxicity against human vincristine-resistant KB cells
Format: functional
Settings: read-out: ED50 (the source's name)
Summary of the method: as §1

Structure (SMILES)	EC50 [µg/mL]
COC1=C(C)C(=O)/C(=C(O)/C=C/c2nccs2)C(=O)C1(C)C	3 (≈ 9.39 µM)
COC1=C(C)C(=O)/C(=C(O)/C=C/c2cccc(OC)c2)C(=O)C1(C)C	2.4 (≈ 7.01 µM)
COC1=C(C)C(=O)/C(=C(O)/C=C/c2ccc(O)cc2)C(=O)C1(C)C	3.8 (≈ 11.6 µM)
CCc1ccc(/C=C/C(O)=C2/C(=O)C(C)=C(OC)C(C)(C)C2=O)cc1	1.9 (≈ 5.58 µM)
COC1=C(C)C(=O)/C(=C(O)/C=C/c2cccc3ccccc23)C(=O)C1(C)C	1.3 (≈ 3.59 µM)
CCC1=C(OC)C(C)(C)C(=O)C(C(=O)/C=C/c2ccccc2)=C1O	0.3 (≈ 0.919 µM)
COC1=C(C)C(O)=C(C(=O)/C=C/c2ccccc2)C(=O)C1(C)C [DESMOSDUMOTIN C]	3 (≈ 9.6 µM)

Test system: HUVEC
Assay: Cytotoxicity against HUVEC
Format: functional
Settings: Homo sapiens, read-out: ED50 (the source's name)
Summary of the method: (§2)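 HUVEC seeded at 1.5×10^3 per well in EGM-2; after 24 h (day zero) compound added in EGM-2 at 2× the desired concentration. Day-zero plate stained with crystal violet. Remaining plates kept 72 h at 37 °C, then stained with 0.5% crystal violet in 20% MeOH. Dye eluted with 1:1 EtOH:0.1 M sodium citrate and read at 540 nm. Run per the NCI Angiogenesis Resource Center protocol.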

Structure (SMILES)	EC50 [µg/mL]
COC1=C(C)C(=O)/C(=C(O)/C=C/c2nccs2)C(=O)C1(C)C	1.6 (≈ 5.01 µM)
COC1=C(C)C(=O)/C(=C(O)/C=C/c2cccc(OC)c2)C(=O)C1(C)C	1.6 (≈ 4.67 µM)
COC1=C(C)C(=O)/C(=C(O)/C=C/c2ccc(O)cc2)C(=O)C1(C)C	4 (≈ 12.2 µM)
COC1=C(C)C(=O)/C(=C(O)/C=C/c2cccc3ccccc23)C(=O)C1(C)C	1.8 (≈ 4.97 µM)
COC1=C(C)C(O)=C(C(=O)/C=C/c2ccccc2)C(=O)C1(C)C [DESMOSDUMOTIN C]	2.1 (≈ 6.72 µM)

Test system: HUVEC
Assay: Antiangiogenesis activity against HUVEC
Format: functional
Settings: Homo sapiens, read-out: ED50 (the source's name)
Summary of the method: as §2

Structure (SMILES)	EC50 [µg/mL]
COC1=C(C)C(=O)/C(=C(O)/C=C/c2nccs2)C(=O)C1(C)C	< 4
COC1=C(C)C(=O)/C(=C(O)/C=C/c2cccc(OC)c2)C(=O)C1(C)C	< 4
COC1=C(C)C(=O)/C(=C(O)/C=C/c2ccc(O)cc2)C(=O)C1(C)C	< 4
COC1=C(C)C(=O)/C(=C(O)/C=C/c2cccc3ccccc23)C(=O)C1(C)C	< 4
COC1=C(C)C(O)=C(C(=O)/C=C/c2ccccc2)C(=O)C1(C)C [DESMOSDUMOTIN C]	< 4

Test system: not listed separately
Assay: Selectivity ratio of ED50 for KB cells to ED50 for KB-VIN cells
Format: functional, Homo sapiens
Settings: not given

Structure (SMILES)	Ratio ED50
CCC1=C(OC)C(C)(C)C(=O)C(C(=O)/C=C/c2ccccc2)=C1O	14.3
